Assay [1] can be described thus: inhibitors of TNFa-induced NFkB p65 translocation, primary screen, imaging, HUVEC, MLSMR starter and 10KST1 sets (AID 438;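 active = inhibition above 20% together with a positive visual image hit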;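 also: compound added about 3h40 before a 20 min TNFalpha stimulation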;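 as to inhibition: signal is the nuclear over cytoplasmic p65 intensity ratio per well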). The following applies: HUVEC TNFa-induced p65 nuclear translocation; cell count: measured here: nuclei count (cytotoxicity indicator), at 2.08 µM; inhibition: at 2 µM, stronger effect = higher value, 0% TNFa-plus-vehicle, 100% no-TNFa wells.
Assay [2] is described as follows: endothelial E-selectin expression blockers – imaging, HUVEC, immunofluorescence, MLSMR starter and 10KST1 sets, primary screen (AID 487;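 active = visually confirmed hit in the image check and inhibition above 20%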;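 as to inhibition: signal is fraction of cell area covered by stained E-selectin grains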;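 as to nuclei count: 100% = median nuclei count of all wells on the same plate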). The following applies: HUVEC TNFalpha-induced E-selectin immunofluorescence imaging, at 2 µM; inhibition: stronger effect = higher value; nuclei count: measured here: cell number, toxicity.
The nature of assay [3]: Primary imaging screen for DUSP6 inhibitors that restore phospho-Erk in transfected HeLa cells, chemical complementation (AID 609;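 active = compounds giving at least 50% inhibition in the cell-based MKP-3 phosphatase rescue imaging test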;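 as to inhibition: phospho-Erk level distribution per well compared with pooled transfected vehicle control wells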). The following applies: HeLa MKP-3 transfected, phospho-Erk imaging KS statistic, at 10 µM, cells stimulated with TPA for 15 min.
The target in assay [4] is Dual specificity protein phosphatase 6 (Homo sapiens) (UniProt Q16828). The assay is described as above. Particulars: HeLa MKP-3 transfected, phospho-Erk imaging KS statistic; at 10 µM; stronger effect = higher value; cells stimulated with TPA for 15 min.
Assay [5] has as its target Voltage-gated potassium channel subunit beta-2 (Rattus norvegicus) (UniProt P62483). As to the kind of experiment: inhibitors of rat Kvbeta2 reductase activity – biochemical, NADPH fluorescence, primary screen (AID 622;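 active = fluorescence slope higher than the sample average by over 3 SD, cut at about -0.22 in these data, passing the limit was not always enough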;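 also: slope of raw intensity against log time taken from 70 to 1610 s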). The following applies: recombinant KvBeta, 4-cyanobenzaldehyde reduction, at 10 µM, stronger effect = higher value.
The target is the same in assay [6]. The experiment in a line: enhancers of rat Kvbeta2 NADPH turnover – biochemical, NADPH fluorescence, primary screen (AID 623;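 active = NADPH fluorescence slope more negative than the mean of all samples by about 3 SD, 99.7% confidence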;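 also: fluorescence intensity change per second fitted from 20 to 320 s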). Particulars: Recombinant KvBeta, NADPH fluorescence decrease slope, 10 min; at 10 µM; stronger effect = lower value.
Assay [7] has as its target Alpha-2C adrenergic receptor (Homo sapiens) (UniProt P18825). The experiment in a line: compounds altering alpha2C-coupled GIRK flux – cell-based, HEK293 alpha2C/GIRK1/2, thallium flux, primary screen (AID 624).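 Also: slope of fluorescence ratio to pre-addition baseline per second over 15 to 24 s.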 Particulars: thallium flux BTC fluorescence, at 10 µM, actives lie on both sides.
The nature of assay [8]: inhibitors of larval lipid processing in zebrafish, primary screen, whole organism, PED6 fluorescence, gall bladder and intestine (AID 686;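 active = a full or partial loss of lipid-probe fluorescence in the fish gall bladder, intestine or both, judged by eye; inactive = no fluorescence loss, or compound toxic to the fish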;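 also: larvae 5 to 7 days old with five fish per well; signal comes from phospholipase A2 cleavage of quenched PED6 carried via bile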). The following applies: Zebrafish larvae PED6 lipid processing, fluorescence scoring; screened at 20 µM (by protocol). A digest of the protocol: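 System: live zebrafish larvae aged 5-7 days, whole organism; measure: graded gall bladder and intestinal fluorescence inhibition per well; incubation: overnight exposure; reagent: ingested quenched lipid PED6 at 100 nM; signal: By-eye fluorescence microscopy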

Assay [9] is described as follows: loss of swimming-algae plug formation – whole organism, Chlamydomonas reinhardtii, WT vs cilia-less mutant, absorbance, 96-well, primary screen (AID 463189;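 active = inhibition at or above 50% relative to wild type and mutant plate controls; inactive = inhibition below 50%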;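 also: 0% = wild type cc124 cells in DMSO and 100% = ciliumless bld1 mutant cells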). The following applies: Chlamydomonas reinhardtii gravitaxis, OD600 absorbance, 2 days; at 10 µM; stronger effect = higher value.
The mark [10] stands for this setting: measured here: cell density z-score.
The mark [11] stands for this setting: measured here: nuclear c-Myc green intensity z-score.
Setting [12] is: measured here: nuclear pErk red intensity z-score, stronger effect = higher value.

Activity calls are given as the source filed them.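 The calls were made as follows, unless noted: active = fluorescence slope after compound addition differing from the mean of all screened samples at 99.7% confidence, in either direction; inactive = the rest.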

Chain of Alpha-2C adrenergic receptor (Homo sapiens) (P18825 whole entry, looked up): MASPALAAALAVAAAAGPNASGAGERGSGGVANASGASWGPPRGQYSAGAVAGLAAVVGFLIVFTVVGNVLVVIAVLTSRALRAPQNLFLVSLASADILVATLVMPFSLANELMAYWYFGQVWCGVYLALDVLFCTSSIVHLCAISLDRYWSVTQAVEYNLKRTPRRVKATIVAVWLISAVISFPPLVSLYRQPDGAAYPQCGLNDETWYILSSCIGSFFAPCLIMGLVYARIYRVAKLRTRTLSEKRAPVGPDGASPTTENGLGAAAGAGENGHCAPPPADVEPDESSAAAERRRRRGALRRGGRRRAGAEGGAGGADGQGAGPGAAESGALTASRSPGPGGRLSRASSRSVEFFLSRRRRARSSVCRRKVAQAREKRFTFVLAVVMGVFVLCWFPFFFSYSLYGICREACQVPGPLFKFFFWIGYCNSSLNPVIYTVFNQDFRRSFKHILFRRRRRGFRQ
Chain of Voltage-gated potassium channel subunit beta-2 (Rattus norvegicus) (P62483 whole entry, looked up): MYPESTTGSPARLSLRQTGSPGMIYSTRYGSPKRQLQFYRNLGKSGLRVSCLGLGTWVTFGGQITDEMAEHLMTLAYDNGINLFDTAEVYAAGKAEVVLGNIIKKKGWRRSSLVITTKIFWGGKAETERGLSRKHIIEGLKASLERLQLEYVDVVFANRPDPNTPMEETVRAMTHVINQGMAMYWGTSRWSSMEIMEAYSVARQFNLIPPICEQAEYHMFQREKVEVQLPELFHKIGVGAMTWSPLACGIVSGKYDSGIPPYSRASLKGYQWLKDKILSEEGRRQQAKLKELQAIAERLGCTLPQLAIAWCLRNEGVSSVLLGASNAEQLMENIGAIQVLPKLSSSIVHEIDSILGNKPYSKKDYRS
Chain of Dual specificity protein phosphatase 6 (Homo sapiens) (Q16828 whole entry, looked up): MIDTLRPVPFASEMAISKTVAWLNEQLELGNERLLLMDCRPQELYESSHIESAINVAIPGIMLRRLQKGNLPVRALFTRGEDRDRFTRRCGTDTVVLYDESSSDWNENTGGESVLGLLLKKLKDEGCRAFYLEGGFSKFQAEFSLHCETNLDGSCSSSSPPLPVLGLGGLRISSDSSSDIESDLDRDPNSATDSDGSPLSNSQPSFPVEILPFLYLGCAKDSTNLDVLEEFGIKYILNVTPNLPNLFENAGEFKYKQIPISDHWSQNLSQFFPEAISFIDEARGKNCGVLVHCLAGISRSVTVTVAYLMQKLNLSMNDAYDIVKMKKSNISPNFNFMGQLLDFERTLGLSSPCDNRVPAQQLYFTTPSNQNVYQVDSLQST

As to `CCOc1ccc(C2C(C(=O)c3ccc(C)o3)=C(O)C(=O)N2CCCN(CC)CC)cc1` (stereo unspecified), the cell count in assay [1] is 518. For the same compound, the inhibition in assay [1] was -20.5% (inactive); in assay [2], -72.6% (inactive); in assay [4], -2.47% (inactive); in assay [9], 0.749% (inactive). In addition, the nuclei count in assay [2] turned out to be 151%. For the same compound, the z-score is 1.15 in [3] (setting [10]), -0.0565 in assay [3] (setting [11]) and 0.452 in assay [3] (setting [12]). Besides, in assay [5], the fluorescence slope is -0.509 (inactive). For the same compound, in [6], the NADPH fluorescence slope is -3.9e-05 (inactive). In assay [7], the slope was 0.00538 (inactive). Also, the result in [8] was inactive.
In the case of `Cn1c(OCc2ccco2)nc2c1c(=O)n(Cc1ccc(Cl)c(Cl)c1)c(=O)n2C`, the cell count in assay [1] worked out at 642. For the same compound, the inhibition in [1] is -4.4% (inactive); in [2], 12.6% (inactive); in assay [4], 0.671% (inactive); in assay [9], -1.38% (inactive). The compound also gave a nuclei count in assay [2] of 136%. The z-score in [3] (setting [10]) is 1.05; in assay [3] (setting [11]), 0.078; in assay [3] (setting [12]), -0.436. Also, the fluorescence slope in [5] was -0.521 (inactive). Further, the NADPH fluorescence slope in assay [6] is -4.1e-05 (inactive). For the same compound, the slope in [7] is 0.00511 (inactive). In [8], the call was inactive.
Turning to `O=c1c(C=NCCCn2ccnc2)c(-c2ccccc2)[nH]n1-c1nc2ccccc2s1`, in [1], the cell count came to 579. Also, the inhibition in [1] is -6.5% (inactive); in assay [2], -108% (inactive); in [4] it was 25.8% (inactive); in assay [9], 1.09% (inactive). Moreover, in [2], the nuclei count was determined as 132%. Moreover, the results for the z-score in [3] (setting [10]), in [3] (setting [11]) and in assay [3] (setting [12]) were 1.34, -0.223 and 0.991, respectively. In addition, the fluorescence slope in [5] was -0.47 (inactive). Moreover, the NADPH fluorescence slope in [6] was -1.6e-05 (inactive). Further, in [7], the slope was 0.00444 (inactive). In addition, the result in [8] was inactive.
For the compound `Cc1cc(C)nc(N(C#N)S(=O)(=O)c2ccccc2Cl)n1`, the cell count in [1] turned out to be 352. In addition, the inhibition was -11.5% (inactive) in assay [1], -228% (inactive) in [2], -2.07% (inactive) in assay [4] and -0.932% (inactive) in assay [9]. Moreover, the nuclei count in assay [2] stood at 115%. For the same compound, the z-score in assay [3] (setting [10]) was -0.515; in assay [3] (setting [11]) it was -1.54; in [3] (setting [12]) it was -0.959. Also, the fluorescence slope in assay [5] was -0.406 (inactive). For the same compound, the NADPH fluorescence slope in assay [6] was -3.7e-06 (inactive). In addition, the slope in assay [7] is 0.0071 (inactive). Besides, the compound was called inactive in assay [8].
Take `CSc1nc2sc3c(c2c(=O)[nH]1)CCC(C)C3` (stereo unspecified): in [1], the cell count came to 503. Besides, the inhibition is -19.4% (inactive) in assay [1], -109% (inactive) in assay [2], 20.2% (inactive) in assay [4] and 3.37% (inactive) in assay [9]. Besides, in assay [2], the nuclei count turned out to be 191%. Also, the z-score was -1.18 in [3] (setting [10]), 2.07 in assay [3] (setting [11]) and -0.579 in [3] (setting [12]). In addition, the fluorescence slope in assay [5] is -0.364 (inactive). Besides, the NADPH fluorescence slope in assay [6] is 1.3e-05 (inactive). Further, the slope in assay [7] was 0.00953 (active). Besides, the outcome in assay [8] was inactive.
Regarding `COc1ccc(C(=O)N/C(N)=N/c2nc3ccccc3o2)cc1`, the cell count in assay [1] turned out to be 557. In addition, the inhibition is -12.2% (inactive) in assay [1], -140% (inactive) in [2], -3.97% (inactive) in [4] and 14.5% (inactive) in [9]. In [2], the nuclei count was determined as 137%. For the same compound, the z-score is 0.0574 in assay [3] (setting [10]), 0.314 in assay [3] (setting [11]) and 0.889 in assay [3] (setting [12]). Moreover, in assay [5], the fluorescence slope is -0.499 (inactive). Further, in assay [6], the NADPH fluorescence slope was -3.2e-05 (inactive). Besides, the slope in assay [7] was 0.0048 (inactive). Also, in assay [8], the call was inactive.
On to `COc1cccc(/C(O)=C2\C(=O)C(=O)N(c3ccccn3)C2c2ccccc2OC)c1` (stereo unspecified), for which the cell count in assay [1] was determined as 512. For the same compound, the inhibition was -5.9% (inactive) in assay [1], -90.1% (inactive) in assay [2], 12.3% (inactive) in [4] and -14.1% (inactive) in [9]. In assay [2], this compound displayed a nuclei count of 126%. Besides, the figures for the z-score in assay [3] (setting [10]), in assay [3] (setting [11]) and in [3] (setting [12]) were 1.61, 0.206 and -0.573, respectively. Besides, in assay [5], the fluorescence slope was -0.54 (inactive). Besides, the NADPH fluorescence slope in [6] was -2.1e-05 (inactive). Further, the slope in [7] is 0.00547 (inactive). The result in [8] was inactive.
Turning to `COc1ccccc1-n1c(=O)c2c3c(sc2n2c(SC)nnc12)CCC3`, in assay [1], the cell count came to 612. In addition, the inhibition was -29% (inactive) in [1], -100% (inactive) in assay [2], -0.608% (inactive) in assay [4] and 16.5% (inactive) in [9]. Moreover, the nuclei count in assay [2] turned out to be 169%. Also, the z-score in assay [3] (setting [10]) was -1.08; in [3] (setting [11]) it was -0.0482; in [3] (setting [12]), 1.7. The fluorescence slope in [5] was -0.367 (inactive). The NADPH fluorescence slope in [6] is -5.4e-05 (inactive). Moreover, the slope in [7] is 0.00462 (inactive). Moreover, in [8], the compound was called inactive.
Consider `CCCSc1nnc2n(-c3ccccc3OC)c(=O)c3c4c(sc3n12)CCC4`, for which the cell count in assay [1] came out at 523. Further, the inhibition in assay [1] was -14.8% (inactive); in assay [2], -63.5% (inactive); in assay [4], 7.73% (inactive); in assay [9], 11.2% (inactive). Besides, in [2], the nuclei count came to 171%. The figures for the z-score in assay [3] (setting [10]), in [3] (setting [11]) and in assay [3] (setting [12]) were 1.08, -1.06 and -0.347, respectively. Further, the fluorescence slope in [5] was -0.358 (inactive). Further, the NADPH fluorescence slope in assay [6] is -3.5e-05 (inactive). Further, in [7], the slope was 0.00552 (inactive). For the same compound, the outcome in assay [8] was inactive.
`COC(=O)c1ccc(Oc2nc3ccccc3n3c(C)nnc23)cc1`: the cell count in assay [1] was 328. The inhibition in [1] was -6.8% (inactive); in assay [2] it was -57.8% (inactive); in assay [4] it was 24.7% (inactive); in [9] it was 27% (inactive). Also, the nuclei count in [2] was determined as 74%. Further, the z-score is 0.524 in assay [3] (setting [10]), 1.04 in assay [3] (setting [11]) and -0.937 in [3] (setting [12]). Further, the fluorescence slope in [5] is -0.434 (inactive). The NADPH fluorescence slope in assay [6] is -1.9e-05 (inactive). In assay [7], the slope is 0.00622 (inactive). In assay [8], the call was inactive.
Turning to `Cc1cc(=O)[nH]c(SCC(=O)c2ccccc2)c1C#N`, in [1], the cell count was found to be 391. For the same compound, the inhibition in [1] is -0.9% (inactive); in assay [2] it was 1.9% (inactive); in [4], 13.4% (inactive); in assay [9], -2.65% (inactive). Further, the nuclei count in assay [2] stood at 168%. Further, the results for the z-score in [3] (setting [10]), in assay [3] (setting [11]) and in assay [3] (setting [12]) were 2.74, -1.01 and -0.58, respectively. In assay [5], the fluorescence slope was -0.41 (inactive). Moreover, the NADPH fluorescence slope in assay [6] was -0.000133 (inactive). Further, the slope in [7] is 0.00479 (inactive). The outcome in [8] was inactive.
Consider `Cc1cc(=O)n2[nH]cnc2n1`, for which the cell count in assay [1] was 517. Also, the inhibition in assay [1] was -4.6% (inactive); in [2], -138% (inactive); in assay [4] it was 5.57% (inactive); in assay [9], -0.839% (inactive). In assay [2], this compound showed a nuclei count of 125%. Further, the z-score in assay [3] (setting [10]) is 1.56; in assay [3] (setting [11]) it was -0.453; in assay [3] (setting [12]), -0.845. The fluorescence slope in [5] was -0.502 (inactive). In assay [6], the NADPH fluorescence slope was -0.000147 (inactive). The slope in [7] was 0.00471 (inactive). In addition, the result in assay [8] was inactive.
